Measured values published in ChEMBL document CHEMBL5696442, “Discovery of type II inhibitors of TGFβ-activated kinase 1 (TAK1) and mitogen-activated protein kinase kinase kinase kinase 2 (MAP4K2)” (J Med Chem, 2015).
Activity calls are given as the source filed them. The rule behind the calls is not given here.

Key:
[1] = biological target: T1, Aurora kinase A (Homo sapiens) (UniProt O14965); assay: Inhibition of AurA K2 labeling site harbouring DIKPENLLLGSAGELK in human Huh-7 cells at 1 uM by KiNativ Profiling analysis relative to control; format: cell-based
T1 sequence (whole entry): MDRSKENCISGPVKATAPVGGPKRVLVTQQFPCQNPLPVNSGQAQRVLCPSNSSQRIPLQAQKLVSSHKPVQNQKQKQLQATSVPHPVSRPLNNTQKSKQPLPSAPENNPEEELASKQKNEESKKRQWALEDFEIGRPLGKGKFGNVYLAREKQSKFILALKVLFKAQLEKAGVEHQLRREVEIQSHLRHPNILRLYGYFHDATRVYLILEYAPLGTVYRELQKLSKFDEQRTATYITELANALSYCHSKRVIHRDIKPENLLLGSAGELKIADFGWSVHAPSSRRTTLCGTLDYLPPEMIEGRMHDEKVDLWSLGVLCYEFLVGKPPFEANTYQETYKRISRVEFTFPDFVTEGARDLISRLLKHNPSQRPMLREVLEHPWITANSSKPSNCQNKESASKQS

[2] = biological target: NT-3 growth factor receptor (Homo sapiens) (UniProt Q16288); assay: Inhibition of TRKC (unknown origin) at 10 uM by Ambit Kinomescan binding assay relative to control; values are per cent of control
[3] = biological target: Peripheral plasma membrane protein CASK (Homo sapiens) (UniProt O14936); assay: Inhibition of CASK K1 labeling site in human Huh-7 cells at 10 uM by KiNativ Profiling analysis relative to control
RAW = assay: Inhibition of LPS induced p38 phosphorylation in mouse RAW cells preincubated for 1 hr followed by LPS stimulation and measured after 30 mins by Western blot analysis; format: functional, cell-based; conditions: dose 0.01-10 µM
[4] = system: Proto-oncogene tyrosine-protein kinase receptor Ret (Homo sapiens), P07949 [V804M]; assay: Inhibition of RET V804M mutant (unknown origin) at 10 uM by Ambit Kinomescan binding assay relative to control; values are per cent of control
[5] = Inhibition of KHS1/2 K2 labeling site in human Huh-7 cells at 10 uM by KiNativ Profiling analysis relative to control; conditions: condition cancer
[6] = biological target: TRAF2 and NCK-interacting protein kinase (Homo sapiens) (UniProt Q9UKE5); assay: Inhibition of TNIK K1 labeling site in human Huh-7 cells at 10 uM by KiNativ Profiling analysis relative to control; format: cell-based
TRAF2 and NCK-interacting protein kinase (Homo sapiens), sequence (Q9UKE5 whole entry, looked up): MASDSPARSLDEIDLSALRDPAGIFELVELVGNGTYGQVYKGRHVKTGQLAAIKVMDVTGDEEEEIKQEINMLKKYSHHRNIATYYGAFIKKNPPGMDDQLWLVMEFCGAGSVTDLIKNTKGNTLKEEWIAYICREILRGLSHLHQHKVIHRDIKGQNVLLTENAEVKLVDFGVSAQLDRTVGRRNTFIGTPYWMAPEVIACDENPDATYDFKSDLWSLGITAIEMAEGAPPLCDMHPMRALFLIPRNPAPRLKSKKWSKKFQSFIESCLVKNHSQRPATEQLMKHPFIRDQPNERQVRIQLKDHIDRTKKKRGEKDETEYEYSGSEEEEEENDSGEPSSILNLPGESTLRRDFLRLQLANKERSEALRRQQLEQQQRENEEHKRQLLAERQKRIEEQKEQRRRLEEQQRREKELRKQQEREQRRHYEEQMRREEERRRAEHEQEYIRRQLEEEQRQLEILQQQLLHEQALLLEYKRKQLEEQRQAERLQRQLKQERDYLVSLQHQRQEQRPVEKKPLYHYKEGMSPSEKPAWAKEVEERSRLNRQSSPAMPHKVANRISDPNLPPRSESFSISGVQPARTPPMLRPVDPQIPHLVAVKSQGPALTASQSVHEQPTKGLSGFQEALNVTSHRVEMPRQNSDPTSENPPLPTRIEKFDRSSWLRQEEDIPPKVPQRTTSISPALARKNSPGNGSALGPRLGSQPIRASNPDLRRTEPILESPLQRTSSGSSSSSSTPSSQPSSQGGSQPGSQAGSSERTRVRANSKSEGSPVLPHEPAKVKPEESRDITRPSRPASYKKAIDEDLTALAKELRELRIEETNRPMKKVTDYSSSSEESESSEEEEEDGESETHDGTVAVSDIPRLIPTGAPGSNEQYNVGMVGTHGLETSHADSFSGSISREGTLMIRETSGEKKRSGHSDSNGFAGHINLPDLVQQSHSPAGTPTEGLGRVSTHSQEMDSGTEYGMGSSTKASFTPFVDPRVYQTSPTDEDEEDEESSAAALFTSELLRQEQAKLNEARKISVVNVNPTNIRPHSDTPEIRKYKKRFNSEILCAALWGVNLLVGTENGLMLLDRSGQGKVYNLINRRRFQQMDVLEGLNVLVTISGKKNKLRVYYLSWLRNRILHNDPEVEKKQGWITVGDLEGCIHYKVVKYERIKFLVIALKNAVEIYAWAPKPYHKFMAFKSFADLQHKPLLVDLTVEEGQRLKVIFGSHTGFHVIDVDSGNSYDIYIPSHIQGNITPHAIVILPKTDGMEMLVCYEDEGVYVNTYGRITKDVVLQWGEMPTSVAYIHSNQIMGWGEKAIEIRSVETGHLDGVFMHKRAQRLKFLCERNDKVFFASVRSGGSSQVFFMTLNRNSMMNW

[7] = biological target: T2, Mitogen-activated protein kinase kinase kinase kinase 2 (Homo sapiens) (UniProt Q12851); assay: Inhibition of MAP4K2 Lys2 labeling site in human A-375 cells at 5 uM by KiNativ Profiling analysis relative to control; format: cell-based
T2 sequence (whole entry): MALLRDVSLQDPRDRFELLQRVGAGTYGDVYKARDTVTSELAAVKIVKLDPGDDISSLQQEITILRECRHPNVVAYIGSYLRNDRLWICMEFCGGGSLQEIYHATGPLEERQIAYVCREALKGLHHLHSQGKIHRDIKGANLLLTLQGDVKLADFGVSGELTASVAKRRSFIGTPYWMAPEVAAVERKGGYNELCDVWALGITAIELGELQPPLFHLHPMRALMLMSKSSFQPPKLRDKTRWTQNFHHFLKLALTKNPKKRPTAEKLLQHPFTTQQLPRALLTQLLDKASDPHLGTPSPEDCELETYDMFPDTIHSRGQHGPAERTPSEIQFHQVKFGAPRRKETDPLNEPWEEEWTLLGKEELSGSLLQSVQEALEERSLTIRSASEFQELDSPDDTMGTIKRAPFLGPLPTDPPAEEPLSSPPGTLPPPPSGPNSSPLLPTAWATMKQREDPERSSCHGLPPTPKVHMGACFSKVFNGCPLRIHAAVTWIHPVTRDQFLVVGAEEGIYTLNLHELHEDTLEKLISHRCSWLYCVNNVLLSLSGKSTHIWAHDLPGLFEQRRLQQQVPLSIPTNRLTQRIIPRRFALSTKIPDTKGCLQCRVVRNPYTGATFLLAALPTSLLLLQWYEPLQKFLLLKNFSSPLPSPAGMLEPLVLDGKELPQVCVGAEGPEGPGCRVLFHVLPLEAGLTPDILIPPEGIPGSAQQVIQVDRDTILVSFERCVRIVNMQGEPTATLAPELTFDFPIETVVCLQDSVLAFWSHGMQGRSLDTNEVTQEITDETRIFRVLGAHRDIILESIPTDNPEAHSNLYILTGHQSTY

[8] = biological target: T1, Aurora kinase A (Homo sapiens); assay: Inhibition of AurA K2 labeling site harbouring DIKPENLLLGSAGELK in human Huh-7 cells at 10 uM by KiNativ Profiling analysis relative to control; format: cell-based
[9] = biological target: Dual specificity protein kinase CLK4 (Homo sapiens) (UniProt Q9HAZ1); assay: Inhibition of CLK4 (unknown origin) at 10 uM by Ambit Kinomescan binding assay
Dual specificity protein kinase CLK4 (Homo sapiens), sequence (Q9HAZ1 whole entry, looked up): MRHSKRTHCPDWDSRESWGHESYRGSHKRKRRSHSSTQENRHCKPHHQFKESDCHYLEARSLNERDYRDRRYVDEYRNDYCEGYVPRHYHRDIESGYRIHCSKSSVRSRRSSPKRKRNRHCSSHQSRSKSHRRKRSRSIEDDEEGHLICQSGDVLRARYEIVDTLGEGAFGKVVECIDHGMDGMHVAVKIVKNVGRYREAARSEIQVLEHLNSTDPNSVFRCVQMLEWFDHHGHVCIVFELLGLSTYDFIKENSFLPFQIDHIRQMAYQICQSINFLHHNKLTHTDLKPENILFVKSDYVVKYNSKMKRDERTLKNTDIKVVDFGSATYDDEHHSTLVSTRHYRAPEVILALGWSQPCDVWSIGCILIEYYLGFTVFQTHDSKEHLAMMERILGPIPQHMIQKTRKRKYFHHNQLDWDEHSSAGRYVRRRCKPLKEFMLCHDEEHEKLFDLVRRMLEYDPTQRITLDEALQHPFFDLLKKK

[10] = biological target: Phosphatidylinositol 4-kinase type 2-beta (Homo sapiens) (UniProt Q8TCG2); assay: Inhibition of PI4K2B ATP labeling site in human Huh-7 cell lysate at 1 uM by KiNativ Profiling analysis relative to control; format: subcellular
[11] = biological target: TRAF2 and NCK-interacting protein kinase (Homo sapiens) (UniProt Q9UKE5); assay: Inhibition of ZC2/TNIK Lys2 labeling site in human Huh-7 cells at 1 uM by KiNativ Profiling analysis relative to control; format: cell-based
[12] = biological target: Mitogen-activated protein kinase kinase kinase 4 (Homo sapiens) (UniProt Q9Y6R4); assay: Inhibition of MAP3K4 Lys2 labeling site in human A-375 cells at 5 uM by KiNativ Profiling analysis relative to control; format: cell-based
Mitogen-activated protein kinase kinase kinase 4 (Homo sapiens), sequence (Q9Y6R4 whole entry): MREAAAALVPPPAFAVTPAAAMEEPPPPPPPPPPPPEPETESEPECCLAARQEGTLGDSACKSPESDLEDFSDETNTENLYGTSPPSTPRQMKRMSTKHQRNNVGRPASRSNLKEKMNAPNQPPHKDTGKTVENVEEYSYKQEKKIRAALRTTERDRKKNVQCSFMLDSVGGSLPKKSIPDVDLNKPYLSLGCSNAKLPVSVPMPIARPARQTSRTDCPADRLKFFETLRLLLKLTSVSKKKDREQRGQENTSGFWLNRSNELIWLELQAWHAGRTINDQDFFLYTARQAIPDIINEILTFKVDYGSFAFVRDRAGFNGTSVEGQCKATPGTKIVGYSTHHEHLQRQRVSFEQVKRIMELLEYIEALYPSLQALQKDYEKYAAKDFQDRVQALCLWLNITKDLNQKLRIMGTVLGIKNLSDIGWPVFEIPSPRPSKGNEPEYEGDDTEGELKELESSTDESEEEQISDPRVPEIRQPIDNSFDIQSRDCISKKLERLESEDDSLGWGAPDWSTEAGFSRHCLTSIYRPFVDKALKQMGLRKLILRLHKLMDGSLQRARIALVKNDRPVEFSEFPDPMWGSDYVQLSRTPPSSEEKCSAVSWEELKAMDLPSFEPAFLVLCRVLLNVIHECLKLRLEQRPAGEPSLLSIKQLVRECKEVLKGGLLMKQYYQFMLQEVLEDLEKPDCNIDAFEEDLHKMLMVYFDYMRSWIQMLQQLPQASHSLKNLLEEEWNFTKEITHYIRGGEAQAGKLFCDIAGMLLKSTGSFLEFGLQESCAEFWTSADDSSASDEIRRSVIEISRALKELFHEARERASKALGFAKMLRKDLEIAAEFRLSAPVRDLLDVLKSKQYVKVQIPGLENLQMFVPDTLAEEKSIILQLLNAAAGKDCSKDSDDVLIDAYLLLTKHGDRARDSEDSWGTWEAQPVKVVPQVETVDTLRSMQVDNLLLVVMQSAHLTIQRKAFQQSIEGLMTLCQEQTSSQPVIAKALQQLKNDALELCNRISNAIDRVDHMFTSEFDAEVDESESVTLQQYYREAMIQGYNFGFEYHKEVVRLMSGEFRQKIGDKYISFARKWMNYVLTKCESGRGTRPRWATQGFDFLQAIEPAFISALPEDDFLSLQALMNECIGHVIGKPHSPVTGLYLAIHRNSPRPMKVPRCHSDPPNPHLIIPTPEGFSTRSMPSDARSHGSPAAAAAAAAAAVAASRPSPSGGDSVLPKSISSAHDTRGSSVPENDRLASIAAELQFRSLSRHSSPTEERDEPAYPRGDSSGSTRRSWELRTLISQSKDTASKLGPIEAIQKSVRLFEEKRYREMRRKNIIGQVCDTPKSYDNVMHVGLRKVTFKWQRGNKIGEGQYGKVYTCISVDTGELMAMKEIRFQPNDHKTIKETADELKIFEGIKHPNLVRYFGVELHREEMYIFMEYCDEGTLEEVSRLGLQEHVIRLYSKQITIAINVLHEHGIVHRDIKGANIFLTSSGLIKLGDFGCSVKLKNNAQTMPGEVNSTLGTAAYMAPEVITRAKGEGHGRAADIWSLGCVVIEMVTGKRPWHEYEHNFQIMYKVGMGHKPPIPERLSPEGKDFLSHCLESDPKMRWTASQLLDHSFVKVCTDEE

[13] = biological target: Serine/threonine-protein kinase MRCK alpha (Homo sapiens) (UniProt Q5VT25); assay: Inhibition of MRCKA (unknown origin) at 1 uM by Ambit Kinomescan binding assay relative to control
[14] = biological target: Ribosomal protein S6 kinase alpha-2 (Homo sapiens) (UniProt Q15349); assay: Inhibition of RSK3 domain1 Lys2 labeling site in human A-375 cells at 5 uM by KiNativ Profiling analysis relative to control; format: cell-based
Ribosomal protein S6 kinase alpha-2 (Homo sapiens), sequence (Q15349 whole entry, the tested form may be a part): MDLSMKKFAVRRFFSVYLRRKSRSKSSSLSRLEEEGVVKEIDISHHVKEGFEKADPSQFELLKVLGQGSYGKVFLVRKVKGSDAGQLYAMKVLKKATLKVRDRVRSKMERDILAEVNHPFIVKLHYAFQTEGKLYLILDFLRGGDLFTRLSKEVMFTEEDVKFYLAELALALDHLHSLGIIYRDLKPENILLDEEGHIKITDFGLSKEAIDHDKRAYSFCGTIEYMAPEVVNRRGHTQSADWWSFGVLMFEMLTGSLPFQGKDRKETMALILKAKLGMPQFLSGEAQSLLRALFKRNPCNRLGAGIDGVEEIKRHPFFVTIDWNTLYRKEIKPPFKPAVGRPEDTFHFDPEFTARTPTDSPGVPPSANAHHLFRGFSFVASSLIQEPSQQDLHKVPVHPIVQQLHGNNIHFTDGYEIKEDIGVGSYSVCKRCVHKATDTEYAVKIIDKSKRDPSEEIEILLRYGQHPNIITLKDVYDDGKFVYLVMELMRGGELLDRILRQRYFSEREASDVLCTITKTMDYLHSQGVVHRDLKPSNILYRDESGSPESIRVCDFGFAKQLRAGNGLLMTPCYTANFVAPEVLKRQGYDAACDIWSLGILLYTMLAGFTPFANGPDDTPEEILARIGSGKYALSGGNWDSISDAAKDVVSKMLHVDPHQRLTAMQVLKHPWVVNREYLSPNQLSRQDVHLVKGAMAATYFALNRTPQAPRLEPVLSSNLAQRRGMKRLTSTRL
Summary of the method: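 Live A375 melanoma cells treated with compound at 5 or 0.5 μM, then lysed. Lysate kinases were labeled with a lysine-reactive ATP or ADP-biotin probe. Inhibition was read as protection of labeling sites from the probe.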

[15] = biological target: Myosin light chain kinase 2, skeletal/cardiac muscle (Homo sapiens) (UniProt Q9H1R3); assay: Inhibition of MYLK2 (unknown origin) at 1 uM by Ambit Kinomescan binding assay relative to control; values are per cent of control
Myosin light chain kinase 2, skeletal/cardiac muscle (Homo sapiens), sequence (Q9H1R3 whole entry): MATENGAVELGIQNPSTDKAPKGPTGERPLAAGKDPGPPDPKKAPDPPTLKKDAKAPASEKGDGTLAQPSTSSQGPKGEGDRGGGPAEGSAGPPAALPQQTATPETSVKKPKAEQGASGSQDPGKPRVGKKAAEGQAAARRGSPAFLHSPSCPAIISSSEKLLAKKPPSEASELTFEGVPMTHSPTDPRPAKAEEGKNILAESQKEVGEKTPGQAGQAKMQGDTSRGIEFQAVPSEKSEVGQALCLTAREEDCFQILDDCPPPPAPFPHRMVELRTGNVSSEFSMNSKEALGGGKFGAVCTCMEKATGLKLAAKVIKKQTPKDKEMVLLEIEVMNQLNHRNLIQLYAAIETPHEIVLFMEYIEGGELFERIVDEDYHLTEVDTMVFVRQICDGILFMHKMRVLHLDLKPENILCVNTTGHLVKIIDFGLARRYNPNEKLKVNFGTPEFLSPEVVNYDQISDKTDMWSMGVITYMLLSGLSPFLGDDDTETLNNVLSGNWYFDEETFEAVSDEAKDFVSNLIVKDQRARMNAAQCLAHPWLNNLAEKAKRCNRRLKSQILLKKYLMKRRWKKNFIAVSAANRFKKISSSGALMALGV

With CCN1CCN(Cc2ccc(NC(=O)c3ccc(C)c(Oc4ccnc5[nH]ccc45)c3)cc2C(F)(F)F)CC1 the inhibition [1] was 0.9%, the residual activity [2] was 3.8% and the inhibition [3] was 12%. For the same molecule, the inhibition (RAW) was “Dose-Dependent Effect”, the residual activity [4] was 1% and the inhibition at 10 µM [5] was 6.6%. It also gave an inhibition [6] of 74.5%, an inhibition [7] of 94% and an inhibition [8] of 9.4%. For the same molecule, the inhibition [9] was “inactive”.

Work on CNc1cc(Oc2cc(C(=O)Nc3cc(N4CCN(C)CC4)cc(C(F)(F)F)c3)ccc2C)ncn1 yielded an inhibition [10] of 25% and an inhibition [11] of 9.7%.

With CCN1CCN(Cc2ccc(NC(=O)c3ccc(C)c(/C=C/c4cnc5[nH]ccc5c4OC)c3)cc2C(F)(F)F)CC1 the inhibition [12] was 14.2%, the inhibition [13] was 79% and the inhibition [14] was 16.5%. For the same molecule, the residual activity [15] was 4.6%.
